# Screening results as filed in PubChem BioAssay.
# CHOP inh: inhibitors of CHOP induction in ER stress response. 220,000 compounds, 3.8% hits. AID 2732. inhibition, % at 10 µM. CHO-K1 CHOP-promoter luciferase, tunicamycin-induced, 15-18 h;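 active = compounds that reduced the stress-induced luciferase reporter signal by more than about 70% of percent inhibition, limit read from the data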
# CHOP UPR activ: activators of apoptotic arm of unfolded protein response (CHOP) | 330,000 compounds, 0.34% hits | CHO-CHOP luciferase reporter, UPR activation, luminescence; percent of tunicamycin response over DMSO baseline | activation, % at 10 µM;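 active = at 10 µM dose, activation of 40% or more, normalized to positive control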
#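 Material: CHO-CHOP cells, stable luciferase reporter of PERK-eIF2a-CHOP signalling; quantity: 500 reporter cells seeded per well; buffer or medium: F12 medium containing 10% fetal bovine serum; compound: one dose, 10 µM in 0.5% DMSO; incubation: 6 h compound treatment, 37 °C; measured by: Steady-Glo luciferase luminescence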
# V-ATPase pHluor: alters yeast V-ATPase proton transport. S. cerevisiae, pHLuorin cytosolic pH fluorescence. response, % at 10 µM. 350,000 compounds, 0.37% hits; in the data active = response mostly above about 7.3%, no sharp cut-off; inactive = mostly below about 5.4%; also: actives read high
# XBP1 UPR activ: adaptive UPR (XBP1) activation | 330,000 compounds, 0.33% hits | AID 463104 | CHO-XBP1 luciferase reporter, IRE1-XBP1 UPR activation, luminescence; percent of tunicamycin response, DMSO as zero | activation, % at 20 µM;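 active = versus positive control, 20 µM dose yields 30% or more activation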
#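 Material – CHO cell line with stable XBP1 luciferase reporter · Buffer or medium – F12 plus 10% FBS · Compound – single point, 20 µM final compound, 1% DMSO · Schedule – 16-18 h cell attachment at 37 °C, then 6 h compound exposure · Signal – Steady-Glo luminescence read · Benchmarks – high control tunicamycin 10 µg/mL final, low control DMSO vehicle only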
# TbMetRS inhib: blocks T. brucei methionyl-tRNA synthetase activity; purified T. brucei MetRS, ATP depletion, Kinase-Glo luminescence; inhibition, % at 11.9 µM; 360,000 compounds, 0.4% hits;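 active = inhibition above a per-plate cutoff of the control wells' mean inhibition plus 3 SD, cut at about 5.5% in these data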
#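 Test system – parasite MetRS enzyme · Reagent – substrates ATP, L-methionine and bulk Escherichia coli tRNA · Doses – 11.9 µM compound single dose, 0.9% DMSO · Times – 15 min enzyme-compound preincubation, 2 h reaction, 10 min detection, 25 °C · Signal – Kinase-Glo luminescence, ATP depletion format · Controls – DMSO-only wells as low control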
# CHOP confirm: confirmation of CHOP induction inhibitors; shares compounds with CHOP inh; CHO-CHOP promoter luciferase reporter, tunicamycin-induced, luminescence; inhibition, % at 10 µM; AID 504437; 2,100 compounds, 45% hits;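 active = mean of three repeat readings of reporter signal inhibition above a set limit, cut at about 70% in these data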
# A number is an active result; . = inactive; / = no result shown. The full list was thinned out, with hits kept by preference.
SMILES,CHOP inh,CHOP UPR activ,V-ATPase pHluor,XBP1 UPR activ,TbMetRS inhib,CHOP confirm
CCOC(=O)C1=C(C)N2C(=C(C#N)[C@@H]1c1ccc(C(=O)OC)cc1)SC[C@@]2(O)C(C)(C)C,.,.,.,.,.,/
OC(CNCC(c1ccc(Cl)cc1Cl)c1c[nH]c2ccccc12)c1ccccc1 (stereo not drawn),107,.,.,.,.,125
Fc1ccc2c(c1)C(c1ccc(N3CCOCC3)cc1)=NNC(c1cccs1)=N2,.,.,.,.,.,/
CCCCNC(=O)C1(C)CCCCN1C(=O)c1ccc(C#N)cc1 (stereo not drawn),/,/,/,/,.,/
CSc1ccc(/C=N/NC(=O)CNc2ccc3ccccc3c2)cc1,.,.,.,.,.,/
CS(=O)(=O)c1ncc(Cl)c(C(=O)Nc2ccc(N3CCOCC3)cc2)n1,/,.,.,.,.,117
CC(=O)Nc1ccc(NC(=O)CSc2nnc(C)c(=O)[nH]2)cc1,.,.,.,.,.,/
COc1cc2c(cc1NC(=S)NC(=O)/C=C/c1ccc(OC)c(OC)c1)oc1ccccc12,.,/,.,/,.,/
COc1ccc(C(=O)Nc2ccccc2C(=O)NCc2ccco2)cc1OC,.,.,.,.,.,/
C=C(C)COc1ccc(-c2[nH]ncc2-c2ccc(OC)c(OC)c2)c(O)c1,/,.,/,.,.,/
Cc1csc(=O)n1CCC(=O)N(C)Cc1c(F)cccc1Cl,/,.,.,.,.,/
CCCCc1ccc(NC(=S)NCc2cccs2)cc1,85,.,.,.,.,/
Nc1nc(N)nc(-c2cc(O)ccc2O)n1,/,.,.,.,.,/
COC(=O)[C@]12CCCCC=C1N(CCC1=CCCCC1)C(=O)[C@H](CC(=O)N1CCN(C(=O)C3CC3)CC1)C2,/,/,/,/,.,/
O=C(Nc1ccncc1)Nc1cccc(C(F)(F)F)c1,/,.,.,.,.,/
S=c1[nH]nc(C2CCCCC2)n1/N=C/C=C/c1ccccc1,105,.,/,.,.,106
O=[N+]([O-])c1ccc(/C=N/N=C/c2ccc([N+](=O)[O-])o2)o1,108,/,.,/,.,134
Nc1nc(-c2c[nH]c3ccccc23)cs1,.,.,.,.,.,/
CCOc1ccc(C(=O)N[C@H](C(=O)Nc2cccc(S(=O)(=O)N3CCOCC3)c2)C(C)C)cc1,/,.,.,.,.,/
C=C(C)COc1ccc(-c2[nH]ncc2-c2ccccc2)c(O)c1,102,.,.,.,.,.
CCCOc1c(Cl)cc(/C=N/O)cc1OCC,102,.,.,.,.,.
CN[C@H]1C[C@H]2c3[nH]c4ccc(-c5ccc(OC)cc5)cc4c3CCN2C(=O)[C@H]1[C@H](C)O,/,/,.,/,.,/
Cn1ncc2c(O/N=C(\N)c3ccc(C(C)(C)C)cc3)ncnc21,99,.,.,.,.,85
S=c1[nH]nc(C2CCCCC2)n1/N=C/C(Cl)=C\c1ccccc1,102,.,.,.,.,.
CCn1c(CC(=O)Nc2ccc(C)cc2)nnc1SCC(=O)N1CCOCC1,/,.,.,.,.,/
SMILES,CHOP inh,CHOP UPR activ,V-ATPase pHluor,XBP1 UPR activ,TbMetRS inhib,CHOP confirm
Cc1ccc(-c2ccc(/C=C(\C#N)C(=O)Nc3cc(C)nn3-c3ccccc3)o2)cc1,104,55,/,46,/,89
O=C(COC(=O)/C=C/C(=O)OCC(=O)NC12CC3CC(CC(C3)C1)C2)NC12CC3CC(CC(C3)C1)C2,105,.,.,.,.,.
COc1ccc(CCNC(=O)CN2CCN(c3ccccc3Cl)CC2)cc1,.,.,.,.,.,/
Oc1ccc(Oc2ccc3c(C(F)(F)F)cc(C(F)(F)F)nc3n2)cc1,98,.,.,.,.,101
NC(=O)c1ccc(C(F)(F)F)n(Cc2ccc(Cl)cc2)c1=O,97,.,.,.,.,82
CCCOc1ccc(N2C(=O)CC(NNC(=O)c3ccc(COc4ccccc4)o3)C2=O)cc1 (stereo not drawn),102,.,.,.,.,.
COc1ccc(C)cc1NS(=O)(=O)c1ccccc1,/,/,.,/,.,/
O=C(NCc1cccnc1)c1[nH]c(C(F)(F)F)nc1-c1ccccc1,/,/,/,/,.,/
COc1ccc(NC(=O)CC2C(=O)N(c3cccc(OC)c3)C(=O)N2CCC(C)C)cc1 (stereo not drawn),.,.,.,.,.,/
CC(OC(=O)[C@@H](NC(=O)OCc1ccccc1)C(C)C)C(=O)Nc1ccc(N2CCOCC2)cc1 (stereo partly drawn),/,/,.,/,.,/
CCN(CC)CC(=O)Nc1c(C)cccc1C,.,.,.,.,.,/
Cc1cc2nc(-c3ccc(SCC(=O)N4CCc5ccccc54)nc3)[nH]c2cc1C,107,.,.,.,.,.
S=C(NCC1CCCO1)NC1CCCCC1 (stereo not drawn),.,.,.,.,.,/
O=[N+]([O-])c1ccc(O)c(/C=N/Nc2ccccn2)c1,105,/,.,/,.,.
CC(NCc1ccc([N+](=O)[O-])cc1)C1COc2ccccc2O1 (stereo not drawn),/,.,.,.,.,/
Cc1cc(Sc2ncnc(N)c2[N+](=O)[O-])ncn1,106,.,.,.,.,.
CC(=C/c1ccccc1)/C=N/Nc1nc(N2CCCCC2)nc(N2CCCCC2)n1,.,.,.,.,.,/
COc1ccc([C@@H]2[C@@H]3C(=O)N(C(C)(C)C)C(=O)[C@@H]3[C@]3(Cc4ccc(Cl)cc4)C(=O)N(c4cccc(F)c4)C(=O)N23)cc1,/,.,.,.,.,/
COc1ccccc1-c1cc(C(F)(F)F)nc(S(=O)(=O)CCCC(=O)Nc2cc(C)on2)n1,108,.,.,.,.,125
Cn1c(COc2ccc([N+](=O)[O-])cc2)nnc1SCC(=O)NCC1CCCO1 (stereo not drawn),/,.,.,.,.,/
Cc1[nH]c2ccccc2c(=O)c1CN1CCCCC1,.,.,.,.,.,/
Cc1cc(Cl)ccc1OCc1n[nH]c(=S)n1C1CCCCC1,103,.,.,.,.,119
C=C(C)COc1ccc(-c2[nH]ncc2Oc2ccccc2OCC)c(O)c1,107,.,.,.,.,107
CCOC(=O)c1cccc(NC(=O)CSc2nnc(COc3ccccc3C)o2)c1,108,.,.,.,.,.
COCCCNC(=O)c1cccn2c(=O)c3cc4ccccc4cc3nc12,98,.,.,.,.,.
CCCC(NCC(O)COc1ccc(-c2ccccc2)cc1)c1ccccc1 (stereo not drawn),103,.,.,.,.,125
O=C(/C=C/c1ccccc1)NC(=S)NNC(=O)Cc1cccs1,104,.,.,.,.,.
Clc1ccc(-c2cc(-c3ccccc3)on2)cc1,/,.,.,.,.,/
COc1ccc(OCC(O)CNC(C)c2ccccc2)cc1 (stereo not drawn),/,.,.,.,.,/
